Reference: ChEMBL document CHEMBL1142636 (2000)
Values after ≈ are worked out from the molar mass of the structure shown.

Legend:
[1] = Growth inhibition of human RPMI8266 cells; assay type: functional
[2] = tested on: HCC 2998; assay: Growth inhibition of human HCC2998 cells; assay type: functional
[3] = tested on: MOLT-4; assay: Growth inhibition of human MOLT4 cells; assay type: functional
[4] = Growth inhibition of human HL60(TB) cells; assay type: functional, HL-60(TB); details: HL-60
[5] = tested on: SNB-75; assay: Growth inhibition of human SNB75 cells; assay type: functional
In short: (§1)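 Tested at the NCI in its human disease-oriented in vitro screen of 60 tumour cell lines, following the Monks et al. methods. Activity is expressed as GI50, given as log molar values.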

[6] = Growth inhibition of human OVACR5 cells; assay type: functional
[7] = tested on: HOP-92; assay: Growth inhibition of human HOP92 cells; assay type: functional
[8] = tested on: M14; assay: Growth inhibition of human M14 cells; assay type: functional
[9] = tested on: HCT-15; assay: Growth inhibition of human HCT15 cells; assay type: functional
[10] = tested on: SK-OV-3; assay: Growth inhibition of human SK-OV-3 cells; assay type: functional; in short: as §1
[11] = tested on: Malme-3M; assay: Growth inhibition of human MALME-3M cells; assay type: functional
[12] = tested on: UACC-62; assay: Growth inhibition of human UACC62 cells; assay type: functional; in short: as §1
[13] = tested on: 786-0; assay: Growth inhibition of human 786-0 cells; assay type: functional
[14] = Growth inhibition of human […] cells; assay type: functional
[15] = tested on: NCI-H460; assay: Growth inhibition of human NCI-H460 cells; assay type: functional
[16] = tested on: XF498; assay: Growth inhibition of human XF498 cells; assay type: functional; in short: as §1
[17] = tested on: KM-20L2; assay: Growth inhibition of human KM20L2 cells; assay type: functional
[18] = tested on: NCI-H322M; assay: Growth inhibition of human NCI-H322M cells; assay type: functional
[19] = tested on: HCT-116; assay: Growth inhibition of human HCT116 cells; assay type: functional
[20] = tested on: UO-31; assay: Growth inhibition of human UO31 cells; assay type: functional; in short: as §1
[21] = Growth inhibition of human OVACR8 cells; assay type: functional
[22] = tested on: COLO 205; assay: Growth inhibition of human COLO205 cells; assay type: functional; details: for EC50: read-out: ED50 (the source's name)
[23] = tested on: SK-MEL-28; assay: Growth inhibition of human SK-MEL-28 cells; assay type: functional; in short: as §1
[24] = tested on: DMS-273; assay: Growth inhibition of human DMS273 cells; assay type: functional
[25] = tested on: SK-MEL-5; assay: Growth inhibition of human SK-MEL-5 cells; assay type: functional; details: for EC50: read-out: ED50 (the source's name); in short: as §1
[26] = tested on: SR; assay: Growth inhibition of human SR cells; assay type: functional; in short: as §1
[27] = tested on: SW-620; assay: Growth inhibition of human SW620 cells; assay type: functional; in short: as §1
[28] = tested on: A549; assay: Growth inhibition of human A549 cells; assay type: functional
[29] = tested on: U-251; assay: Growth inhibition of human U251 cells; assay type: functional; in short: as §1
[30] = Growth inhibition of human OVACR4 cells; assay type: functional
[31] = tested on: SF-539; assay: Growth inhibition of human SF539 cells; assay type: functional; in short: as §1
[32] = tested on: DLD-1; assay: Growth inhibition of human DLD1 cells; assay type: functional
[33] = tested on: IGROV-1; assay: Growth inhibition of human IGROV1 cells; assay type: functional
[34] = tested on: SK-MEL-2; assay: Growth inhibition of human SK-MEL-2 cells; assay type: functional; in short: as §1
[35] = tested on: ACHN; assay: Growth inhibition of human ACHN cells; assay type: functional
[36] = tested on: NCI-H522; assay: Growth inhibition of human NCI-H522 cells; assay type: functional
[37] = tested on: M19-MEL; assay: Growth inhibition of human M19-MEL cells; assay type: functional
[38] = Growth inhibition of human DMS144 cells; assay type: functional
[39] = Growth inhibition of human LXFL529 cells; assay type: functional; details: LXFL 529
[40] = tested on: SF-268; assay: Growth inhibition of human SF268 cells; assay type: functional; in short: as §1
[41] = tested on: NCI-H226; assay: Growth inhibition of human NCI-H226 cells; assay type: functional
[42] = tested on: CCRF-CEM; assay: Growth inhibition of human CCRF-CEM cells; assay type: functional
[43] = tested on: SNB-19; assay: Growth inhibition of human SNB19 cells; assay type: functional; in short: as §1
[44] = tested on: LOX IMVI; assay: Growth inhibition of human LOX IMVI cells; assay type: functional
[45] = tested on: TK-10; assay: Growth inhibition of human TK10 cells; assay type: functional; in short: as §1
[46] = tested on: K562; assay: Growth inhibition of human K562 cells; assay type: functional
[47] = tested on: HCT-8; assay: Growth inhibition of human HCT8 cells; assay type: functional; details: read-out: ED50 (the source's name)
In short: (§2)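 In-house cytotoxicity assay following an NCI protocol, run on a panel of human tumour lines: KB nasopharyngeal epidermoid carcinoma and HCT-8 ileocecal adenocarcinoma. Potency is reported as ED50 in µg/mL.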

[48] = tested on: KB; assay: Growth inhibition of human KB cells; assay type: functional; details: read-out: ED50 (the source's name); in short: as §2
[49] = tested on: SN12C; assay: Growth inhibition of human SN12C cells; assay type: functional; in short: as §1
[50] = tested on: HOP-62; assay: Growth inhibition of human HOP62 cells; assay type: functional
[51] = tested on: KM12; assay: Growth inhibition of human KM12 cells; assay type: functional
[52] = tested on: HT-29; assay: Growth inhibition of human HT29 cells; assay type: functional

COc1ccc2c([nH]c3cc(O)c(C)cc32)c1CC=C(C)C
GI50 [1]: 8.32 µM | GI50 [2]: 5.5 µM | GI50 [3]: 4.9 µM | GI50 [4]: 7.94 µM | GI50 [5]: 11.5 µM | GI50 [6]: 25.1 µM | GI50 [7]: 7.94 µM | GI50 [8]: 1.62 µM | GI50 [9]: 5.13 µM | GI50 [10]: 25.1 µM | GI50 [11]: 17.4 µM | GI50 [12]: 9.12 µM | GI50 [13]: 4.37 µM | GI50 [14]: 5.37 µM | GI50 [15]: 5.62 µM | GI50 [16]: 25.1 µM | GI50 [17]: 16.2 µM | GI50 [18]: 10.7 µM | GI50 [19]: 12 µM | GI50 [20]: 14.5 µM | GI50 [21]: 4.47 µM | GI50 [22]: 25.1 µM | GI50 [23]: 25.1 µM | GI50 [24]: 8.51 µM | GI50 [25]: 8.13 µM | GI50 [26]: 7.24 µM | GI50 [27]: 6.76 µM | GI50 [28]: 8.51 µM | GI50 [29]: 5.89 µM | GI50 [30]: 22.4 µM | GI50 [31]: 7.94 µM | GI50 [32]: 9.12 µM | GI50 [33]: 2.29 µM | GI50 [34]: 25.1 µM | GI50 [35]: 9.33 µM | GI50 [36]: 5.89 µM | GI50 [37]: 12.3 µM | GI50 [38]: 20.9 µM | GI50 [39]: 8.71 µM | GI50 [40]: 9.55 µM | GI50 [41]: 25.1 µM | GI50 [42]: 5.37 µM | GI50 [43]: 25.1 µM | GI50 [44]: 4.37 µM | GI50 [45]: 5.01 µM | GI50 [46]: 5.75 µM

COc1ccc2[nH]c3c(c2c1)C(=O)C=C(C)C3=O
EC50 [47]: 6.03 µg/mL (≈ 25 µM) | EC50 [48]: 5.08 µg/mL (≈ 21.1 µM) | EC50 [22]: > 20 µg/mL | EC50 [25]: 6.22 µg/mL (≈ 25.8 µM)

CC1=CC(=O)c2c([nH]c3ccc(C)cc23)C1=O
EC50 [47]: 5.47 µg/mL (≈ 24.3 µM) | EC50 [48]: 4.6 µg/mL (≈ 20.4 µM) | EC50 [22]: 3.2 µg/mL (≈ 14.2 µM) | EC50 [25]: 5.29 µg/mL (≈ 23.5 µM)

CC1=CC(=O)c2c([nH]c3ccc(Cl)cc23)C1=O
EC50 [47]: 5.5 µg/mL (≈ 22.4 µM) | EC50 [48]: 3.52 µg/mL (≈ 14.3 µM) | EC50 [22]: 4.42 µg/mL (≈ 18 µM) | EC50 [25]: 5.5 µg/mL (≈ 22.4 µM)

COc1cc(Cc2c(C)cc(OC)c3[nH]c4ccccc4c23)cc2c1[nH]c1ccccc12
GI50 [1]: 10 µM | GI50 [2]: 5.37 µM | GI50 [3]: 5.75 µM | GI50 [4]: 7.94 µM | GI50 [5]: 5.75 µM | GI50 [49]: 6.46 µM | GI50 [50]: 5.5 µM | GI50 [6]: 5.01 µM | GI50 [7]: 7.59 µM | GI50 [8]: 5.13 µM | GI50 [9]: 6.92 µM | GI50 [51]: 5.37 µM | GI50 [10]: 8.71 µM | GI50 [11]: 4.47 µM | GI50 [12]: 5.62 µM | GI50 [13]: 5.37 µM | GI50 [14]: 5.37 µM | GI50 [15]: 5.13 µM | GI50 [16]: 6.03 µM | GI50 [17]: 5.25 µM | GI50 [18]: 7.24 µM | GI50 [19]: 9.12 µM | GI50 [20]: 6.03 µM | GI50 [21]: 4.57 µM | GI50 [22]: 12 µM | GI50 [23]: 8.71 µM | GI50 [24]: 7.59 µM | GI50 [25]: 3.98 µM | GI50 [26]: 7.76 µM | GI50 [52]: 7.76 µM | GI50 [27]: 8.13 µM | GI50 [28]: 5.75 µM | GI50 [29]: 5.01 µM | GI50 [31]: 4.57 µM | GI50 [32]: 8.91 µM | GI50 [33]: 9.12 µM | GI50 [34]: 3.98 µM | GI50 [35]: 4.68 µM | GI50 [36]: 5.01 µM | GI50 [37]: 9.77 µM | GI50 [38]: 10.5 µM | GI50 [39]: 4.17 µM | GI50 [40]: 6.92 µM | GI50 [41]: 4.68 µM | GI50 [42]: 8.51 µM | GI50 [43]: 5.89 µM | GI50 [44]: 3.89 µM | GI50 [45]: 12 µM | GI50 [46]: 7.24 µM

COc1cc(Cn2c3ccccc3c3cc(C)cc(OC)c32)cc2c1[nH]c1ccccc12
GI50 [1]: 25.1 µM | GI50 [2]: 25.1 µM | GI50 [3]: 8.51 µM | GI50 [4]: 12.3 µM | GI50 [5]: 22.9 µM | GI50 [49]: 25.1 µM | GI50 [50]: 6.61 µM | GI50 [6]: 25.1 µM | GI50 [7]: 5.37 µM | GI50 [8]: 6.31 µM | GI50 [9]: 17 µM | GI50 [51]: 10.2 µM | GI50 [10]: 25.1 µM | GI50 [11]: 25.1 µM | GI50 [12]: 15.1 µM | GI50 [13]: 25.1 µM | GI50 [14]: 10.2 µM | GI50 [15]: 10.7 µM | GI50 [17]: 15.5 µM | GI50 [18]: 25.1 µM | GI50 [19]: 25.1 µM | GI50 [20]: 25.1 µM | GI50 [21]: 10.5 µM | GI50 [22]: 25.1 µM | GI50 [23]: 25.1 µM | GI50 [24]: 15.1 µM | GI50 [25]: 25.1 µM | GI50 [26]: 16.6 µM | GI50 [52]: 17 µM | GI50 [27]: 13.5 µM | GI50 [28]: 23.4 µM | GI50 [29]: 25.1 µM | GI50 [31]: 9.77 µM | GI50 [32]: 25.1 µM | GI50 [33]: 25.1 µM | GI50 [34]: 25.1 µM | GI50 [35]: 12.3 µM | GI50 [36]: 5.37 µM | GI50 [37]: 25.1 µM | GI50 [38]: 20 µM | GI50 [39]: 17 µM | GI50 [40]: 17.4 µM | GI50 [41]: 17 µM | GI50 [42]: 12 µM | GI50 [43]: 25.1 µM | GI50 [44]: 8.13 µM | GI50 [45]: 25.1 µM | GI50 [46]: 9.77 µM

COc1cc(CO)cc2c1[nH]c1ccccc12 [KOENOLINE]
GI50 [41]: 1.74 µM | TGI ([41]; read-out: pTGI): 5.25 µM

COc1ccc2c3c([nH]c2c1)C(=O)C=C(C)C3=O
EC50 [47]: > 20 µg/mL | EC50 [48]: > 20 µg/mL | EC50 [22]: > 20 µg/mL | EC50 [25]: 7.25 µg/mL (≈ 30.1 µM)

COc1cccc2c3c([nH]c12)C(=O)C=C(C)C3=O
EC50 [47]: 5.3 µg/mL (≈ 22 µM) | EC50 [48]: 4.95 µg/mL (≈ 20.5 µM) | EC50 [22]: 4.22 µg/mL (≈ 17.5 µM) | EC50 [25]: 3.55 µg/mL (≈ 14.7 µM)
